Test results as given in ChEMBL document CHEMBL1165950, “Design and synthesis of new potent anticancer pyrazoles with high FLT3 kinase inhibitory selectivity” (Bioorg Med Chem, 2010).

How the values were obtained:
Format in all cases: functional
SF-539 = experiment: Cytotoxicity against human SF539 cells assessed as cell growth at 10 uM; settings: read-out: Activity
How it was run: (§1)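 NCI-60 screen: cells grown in RPMI 1640 with 5% FBS and 2 mM L-glutamine, plated at 5000–40,000 cells/well according to doubling time, and preincubated 24 h at 37 °C, 5% CO2. The single 10 µM dose (DMSO stock) was added, then incubated 48 h. Cells were TCA-fixed and stained with 0.4% SRB, read at 515 nm, and growth % calculated against time-zero and control plates.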

SNB-19 = experiment: Cytotoxicity against human SNB19 cells assessed as cell growth at 10 uM; settings: read-out: Activity; how it was run: as §1
SNB-75 = experiment: Cytotoxicity against human SNB75 cells assessed as cell growth at 10 uM; settings: read-out: Activity; how it was run: as §1
U-251 = experiment: Cytotoxicity against human U251 cells assessed as cell growth at 10 uM; settings: read-out: Activity; how it was run: as §1
LOX IMVI = experiment: Cytotoxicity against human LOXIMVI cells assessed as cell growth at 10 uM; settings: read-out: Activity; how it was run: as §1
Malme-3M = experiment: Cytotoxicity against human MALME-3M cells assessed as cell growth at 10 uM; settings: read-out: Activity; how it was run: as §1
M14 = experiment: Cytotoxicity against human M14 cells assessed as cell growth at 10 uM; settings: read-out: Activity; how it was run: as §1
MDA-MB-435 = experiment: Cytotoxicity against human MDA-MB-435 cells assessed as cell growth at 10 uM; settings: read-out: Activity; how it was run: as §1
SK-MEL-2 = experiment: Cytotoxicity against human SK-MEL-2 cells assessed as cell growth at 10 uM; settings: read-out: Activity; how it was run: as §1
SK-MEL-28 = experiment: Cytotoxicity against human SK-MEL-28 cells assessed as cell growth at 10 uM; settings: read-out: Activity; how it was run: as §1
SK-MEL-5 = experiment: Cytotoxicity against human SK-MEL-5 cells assessed as cell growth at 10 uM; settings: read-out: Activity; how it was run: as §1
UACC-257 = experiment: Cytotoxicity against human UACC257 cells assessed as cell growth at 10 uM; settings: read-out: Activity; how it was run: as §1
UACC-62 = experiment: Cytotoxicity against human UACC62 cells assessed as cell growth at 10 uM; settings: read-out: Activity; how it was run: as §1
IGROV-1 = experiment: Cytotoxicity against human IGROV1 cells assessed as cell growth at 10 uM; settings: read-out: Activity
How it was run: (§2)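 Single-dose NCI-60 screen at 10 µM. Cells were grown in RPMI 1640 with 5% FBS and 2 mM L-glutamine, then treated for 48 h at 37 °C. Protein was measured by SRB staining with absorbance at 515 nm. Percentage growth was recorded, and inhibition percentage was calculated as 100 minus growth percentage.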

OVCAR-3 = experiment: Cytotoxicity against human OVCAR-3 cells assessed as cell growth at 10 uM; settings: read-out: Activity; how it was run: as §1
OVCAR-4 = experiment: Cytotoxicity against human OVCAR4 cells assessed as cell growth at 10 uM; settings: read-out: Activity; how it was run: as §1
OVCAR-5 = experiment: Cytotoxicity against human OVCAR5 cells assessed as cell growth at 10 uM; settings: read-out: Activity; how it was run: as §1
OVCAR-8 = experiment: Cytotoxicity against human OVCAR8 cells assessed as cell growth at 10 uM; settings: read-out: Activity; how it was run: as §1
NCI/ADR-RES = experiment: Cytotoxicity against human NCI/ADR-RES cells assessed as cell growth at 10 uM; settings: read-out: Activity; how it was run: as §1
SK-OV-3 = experiment: Cytotoxicity against human SKOV3 cells assessed as cell growth at 10 uM; settings: read-out: Activity; how it was run: as §1
786-0 = experiment: Cytotoxicity against human 786-0 cells assessed as cell growth at 10 uM; settings: read-out: Activity; how it was run: as §2
A498 = experiment: Cytotoxicity against human A498 cells assessed as cell growth at 10 uM; settings: read-out: Activity; how it was run: as §2
ACHN = experiment: Cytotoxicity against human ACHN cells assessed as cell growth at 10 uM; settings: read-out: Activity; how it was run: as §2
CAKI-1 = experiment: Cytotoxicity against human Caki1 cells assessed as cell growth at 10 uM; settings: read-out: Activity; how it was run: as §2
RXF 393 = experiment: Cytotoxicity against human RXF393 cells assessed as cell growth at 10 uM; settings: read-out: Activity; how it was run: as §1
SN12C = experiment: Cytotoxicity against human SN12C cells assessed as cell growth at 10 uM; settings: read-out: Activity; how it was run: as §1
TK-10 = experiment: Cytotoxicity against human TK10 cells assessed as cell growth at 10 uM; settings: read-out: Activity; how it was run: as §1
UO-31 = experiment: Cytotoxicity against human UO31 cells assessed as cell growth at 10 uM; settings: read-out: Activity; how it was run: as §1
PC-3 = experiment: Cytotoxicity against human PC3 cells assessed as cell growth at 10 uM; settings: read-out: Activity; how it was run: as §1
DU-145 = experiment: Cytotoxicity against human DU145 cells assessed as cell growth at 10 uM; settings: read-out: Activity; how it was run: as §2
MCF7 = experiment: Cytotoxicity against human MCF7 cells assessed as cell growth at 10 uM; settings: read-out: Activity; how it was run: as §1
MDA-MB-231 = experiment: Cytotoxicity against human MDA-MB-231 cells assessed as cell growth at 10 uM; settings: read-out: Activity; how it was run: as §1
[1] = Cytotoxicity against human Hs 578T cells assessed as cell growth at 10 uM; settings: read-out: Activity; how it was run: as §2
BT-549 = experiment: Cytotoxicity against human BT549 cells assessed as cell growth at 10 uM; settings: read-out: Activity; how it was run: as §2
T47D = experiment: Cytotoxicity against human T47D cells assessed as cell growth at 10 uM; settings: read-out: Activity; how it was run: as §1
MDA-MB-468 = experiment: Cytotoxicity against human MDA-MB-468 cells assessed as cell growth at 10 uM; settings: read-out: Activity; how it was run: as §1
[2] = Growth inhibition of human NCI60 cells at 10 uM after 48 hrs by sulforhodamine B assay relative to control; settings: NCI60, 48 h, read-out: GI
How it was run: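 Single-dose NCI screen at 10 µM across the 60-line panel, 48 h exposure at 37 °C after a 24 h preincubation. Adherent cells were fixed with cold TCA and stained with 0.4% SRB, and absorbance was read at 515 nm. Inhibition % was taken as 100 minus growth %, and the mean across all lines was reported.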

CCRF-CEM = experiment: Cytotoxicity against human CCRF-CEM cells assessed as cell growth at 10 uM; settings: read-out: Activity; how it was run: as §2
HL-60(TB) = experiment: Cytotoxicity against human HL-60(TB) cells assessed as cell growth at 10 uM; settings: read-out: Activity
How it was run: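 NCI 60-cell panel screen at a single concentration of 10 µM. Cells are grown in RPMI 1640 with 5% FBS and 2 mM L-glutamine and read by SRB protein staining at 515 nm. Percent growth is measured relative to time-zero and untreated controls; inhibition % is 100 minus growth %.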

K562 = experiment: Cytotoxicity against human K562 cells assessed as cell growth at 10 uM; settings: read-out: Activity; how it was run: as §2
MOLT-4 = experiment: Cytotoxicity against human MOLT4 cells assessed as cell growth at 10 uM; settings: read-out: Activity; how it was run: as §1
[3] = Cytotoxicity against human […] cells assessed as cell growth at 10 uM; settings: read-out: Activity; how it was run: as §1
SR = experiment: Cytotoxicity against human SR cells assessed as cell growth at 10 uM; settings: read-out: Activity; how it was run: as §1
A549 = experiment: Cytotoxicity against human A549 cells assessed as cell growth at 10 uM; settings: read-out: Activity; how it was run: as §2
EKVX = experiment: Cytotoxicity against human EKVX cells assessed as cell growth at 10 uM; settings: read-out: Activity; how it was run: as §2
HOP-62 = experiment: Cytotoxicity against human HOP62 cells assessed as cell growth at 10 uM; settings: read-out: Activity; how it was run: as §2
HOP-92 = experiment: Cytotoxicity against human HOP92 cells assessed as cell growth at 10 uM; settings: read-out: Activity; how it was run: as §2
NCI-H226 = experiment: Cytotoxicity against human NCI-H226 cells assessed as cell growth at 10 uM; settings: read-out: Activity; how it was run: as §1
NCI-H23 = experiment: Cytotoxicity against human NCI-H23 cells assessed as cell growth at 10 uM; settings: read-out: Activity; how it was run: as §1
NCI-H322M = experiment: Cytotoxicity against human NCI-H322M cells assessed as cell growth at 10 uM; settings: read-out: Activity; how it was run: as §1
NCI-H460 = experiment: Cytotoxicity against human NCI-H460 cells assessed as cell growth at 10 uM; settings: read-out: Activity; how it was run: as §1
NCI-H522 = experiment: Cytotoxicity against human NCI-H522 cells assessed as cell growth at 10 uM; settings: read-out: Activity; how it was run: as §1
COLO 205 = experiment: Cytotoxicity against human COLO205 cells assessed as cell growth at 10 uM; settings: read-out: Activity; how it was run: as §2
HCC 2998 = experiment: Cytotoxicity against human HCC2998 cells assessed as cell growth at 10 uM; settings: read-out: Activity; how it was run: as §2
HCT-116 = experiment: Cytotoxicity against human HCT116 cells assessed as cell growth at 10 uM; settings: read-out: Activity; how it was run: as §2
HCT-15 = experiment: Cytotoxicity against human HCT15 cells assessed as cell growth at 10 uM; settings: read-out: Activity; how it was run: as §2
HT-29 = experiment: Cytotoxicity against human HT-29 cells assessed as cell growth at 10 uM; settings: read-out: Activity; how it was run: as §2
KM12 = experiment: Cytotoxicity against human KM12 cells assessed as cell growth at 10 uM; settings: read-out: Activity; how it was run: as §1
SW-620 = experiment: Cytotoxicity against human SW620 cells assessed as cell growth at 10 uM; settings: read-out: Activity; how it was run: as §1
SF-268 = experiment: Cytotoxicity against human SF268 cells assessed as cell growth at 10 uM; settings: read-out: Activity; how it was run: as §1
SF-295 = experiment: Cytotoxicity against human SF295 cells assessed as cell growth at 10 uM; settings: read-out: Activity; how it was run: as §1

COc1cc(C)cc(-c2nn(CC#N)cc2-c2ccnc(-c3cccc(NC(C)=O)c3)c2)c1
growth at 10 µM (SF-539): 84.5%
growth at 10 µM (SNB-19): 89.6%
growth at 10 µM (SNB-75): 72.4%
growth at 10 µM (U-251): 94.3%
growth at 10 µM (LOX IMVI): 97.5%
growth at 10 µM (Malme-3M): 108%
growth at 10 µM (M14): 96.3%
growth at 10 µM (MDA-MB-435): 99.6%
growth at 10 µM (SK-MEL-2): 92.1%
growth at 10 µM (SK-MEL-28): 104%
growth at 10 µM (SK-MEL-5): 36.9%
growth at 10 µM (UACC-257): 89.7%
growth at 10 µM (UACC-62): 81.7%
growth at 10 µM (IGROV-1): 98.4%
growth at 10 µM (OVCAR-3): 109%
growth at 10 µM (OVCAR-4): 99.7%
growth at 10 µM (OVCAR-5): 91.6%
growth at 10 µM (OVCAR-8): 88%
growth at 10 µM (NCI/ADR-RES): 87.3%
growth at 10 µM (SK-OV-3): 93.3%
growth at 10 µM (786-0): 84%
growth at 10 µM (A498): 74.2%
growth at 10 µM (ACHN): 88%
growth at 10 µM (CAKI-1): 77.3%
growth at 10 µM (RXF 393): 81.5%
growth at 10 µM (SN12C): 83%
growth at 10 µM (TK-10): 87.1%
growth at 10 µM (UO-31): 63.6%
growth at 10 µM (PC-3): 85.8%
growth at 10 µM (DU-145): 105%
growth at 10 µM (MCF7): 85%
growth at 10 µM (MDA-MB-231): 86.5%
growth at 10 µM [1]: 99%
growth at 10 µM (BT-549): 79.1%
growth at 10 µM (T47D): 79.3%
growth at 10 µM (MDA-MB-468): 82.8%
inhibition of growth at 10 µM [2]: 1.18%
growth at 10 µM (CCRF-CEM): 83.9%
growth at 10 µM (HL-60(TB)): 74.9%
growth at 10 µM (K562): 86.4%
growth at 10 µM (MOLT-4): 82.8%
growth at 10 µM [3]: 73.9%
growth at 10 µM (SR): 80.9%
growth at 10 µM (A549): 86.7%
growth at 10 µM (EKVX): 101%
growth at 10 µM (HOP-62): 98.5%
growth at 10 µM (HOP-92): 79.6%
growth at 10 µM (NCI-H226): 93.1%
growth at 10 µM (NCI-H23): 95.3%
growth at 10 µM (NCI-H322M): 96.9%
growth at 10 µM (NCI-H460): 107%
growth at 10 µM (NCI-H522): 82.5%
growth at 10 µM (COLO 205): 93.5%
growth at 10 µM (HCC 2998): 101%
growth at 10 µM (HCT-116): 96.4%
growth at 10 µM (HCT-15): 94.5%
growth at 10 µM (HT-29): 99.4%
growth at 10 µM (KM12): 109%
growth at 10 µM (SW-620): 104%
growth at 10 µM (SF-268): 97.3%
growth at 10 µM (SF-295): 102%
